Experimental data as given in ChEMBL document CHEMBL1158684, “Cicadapeptins I and II: new Aib-containing peptides from the entomopathogenic fungus Cordyceps heteropoda” (2005).
Calls of active or inactive are those of the source. The calls are words filed in the database; no cut-off is given here. Where a SMILES comes first, the peptide text is derived from it. [ ]: non-standard residue; d: D form. The star is where a group is joined. Hyp = O=C(O)[C@@H]1C[C@@H](O)CN1; Decanoyl = CCCCCCCCCC(=O)*; X1 = CC(C)C[C@@H](CN)N*; Aib = CC(C)(N)C(=O)O

Key:
Bacillus subtilis [1] = test: Antimicrobial activity against Bacillus subtilis at 100 ug/disk by disk diffusion assay; assay type: functional; conditions: read-out: IZ
Outline: (§1)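 Bacterial targets grown 24 h in nutrient broth. 0.6 mL of culture was spread on 9 cm nutrient agar plates and dried 1 h. Test samples in 10 µL MeOH were applied to 4 mm filter paper disks, air-dried 1 h and placed on the plates. Read-out was the inhibition zone diameter in mm.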

Bacillus cereus [2] = test: Antimicrobial activity against Bacillus cereus at 100 ug/disk by disk diffusion assay; assay type: functional; conditions: read-out: IZ; outline: as §1
Escherichia coli [3] = test: Antimicrobial activity against Escherichia coli at 100 ug/disk by disk diffusion assay; assay type: functional; conditions: read-out: IZ; outline: as §1
Bacillus cereus [4] = test: Antimicrobial activity against Bacillus cereus by disk diffusion assay; assay type: functional, organism-based; outline: as §1
Bacillus subtilis [5] = test: Antimicrobial activity against Bacillus subtilis by disk diffusion assay; assay type: functional, organism-based; outline: as §1
Colletotrichum fragariae = test: Antimicrobial activity against Colletotrichum fragariae by disk diffusion assay; assay type: functional
Outline: (§2)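 Filamentous fungal targets were tested on potato dextrose agar plates spread with 0.6 mL spore suspension (1 × 10^6 spores/mL) and dried 1 h. Samples in 10 µL MeOH were loaded on 4 mm paper disks, air-dried 1 h and laid on the plates. Activity was scored as inhibition zone size in mm.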

Fusarium oxysporum = test: Antimicrobial activity against Fusarium oxysporum by disk diffusion assay; assay type: functional; outline: as §2
Escherichia coli [6] = test: Antimicrobial activity against Escherichia coli by disk diffusion assay; assay type: functional, organism-based; outline: as §1
Botrytis cinerea = test: Antimicrobial activity against Botrytis cinerea by disk diffusion assay; assay type: functional; outline: as §2
[7] = test system: Colletotrichum gloeosporioides; test: Antimicrobial activity against Colletotrichum gloeosporioides by disk diffusion assay; assay type: functional; outline: as §2
Bacillus cereus [8] = test: Antimicrobial activity against Bacillus cereus at 30 ug/disk by disk diffusion assay; assay type: functional; conditions: read-out: IZ; outline: as §1
Bacillus subtilis [9] = test: Antimicrobial activity against Bacillus subtilis at 30 ug/disk by disk diffusion assay; assay type: functional; conditions: read-out: IZ; outline: as §1

## CCCCCCCCCC(=O)N1C[C@H](O)C[C@H]1C(=O)N1C[C@H](O)C[C@H]1C(=O)N[C@H](C(=O)NC(C)(C)C(=O)N[C@@H](CCC(N)=O)C(=O)NC(C)(C)C(=O)N[C@H](C(=O)N[C@H](CN)CC(C)C)[C@@H](C)CC)C(C)C [CICADAPEPTIN II] (Decanoyl-[Hyp][Hyp]V[Aib]Q[Aib]I-X1)
Bacillus subtilis [1]
  zone of inhibition at 100 µg/disc: 11 mm
Bacillus cereus [2]
  zone of inhibition at 100 µg/disc: 12 mm
Escherichia coli [3]
  zone of inhibition at 100 µg/disc: 16 mm

## CCCCCCCCCC(=O)N1C[C@H](O)C[C@H]1C(=O)N1C[C@H](O)C[C@H]1C(=O)N[C@H](C(=O)NC(C)(C)C(=O)N[C@@H](CCC(N)=O)C(=O)NC(C)(C)C(=O)N[C@@H](CC(C)C)C(=O)N[C@H](CN)CC(C)C)C(C)C [CICADAPEPTIN I] (Decanoyl-[Hyp][Hyp]V[Aib]Q[Aib]L-X1)
Bacillus subtilis [1]
  zone of inhibition at 100 µg/disc: 13 mm
Bacillus cereus [2]
  zone of inhibition at 100 µg/disc: 13 mm
Escherichia coli [3]
  zone of inhibition at 100 µg/disc: 16 mm

## CCCCCCC(=O)CCCCCC/C=C/C[C@@H](O)[C@H](O)[C@@](N)(CO)C(=O)O [MYRIOCIN]
Bacillus cereus [4]
  Activity: inactive
Bacillus subtilis [5]
  Activity: inactive
Colletotrichum fragariae
  inhibition zone (IZ): 14 mm
Fusarium oxysporum
  inhibition zone (IZ): 17 mm
Escherichia coli [6]
  Activity: inactive
Botrytis cinerea
  inhibition zone (IZ): 28 mm
[7]
  inhibition zone (IZ): 8 mm

## CN(C)[C@@H]1C(O)=C(C(N)=O)C(=O)[C@@]2(O)C(O)=C3C(=O)c4c(O)cccc4[C@@](C)(O)[C@H]3C[C@@H]12 [TETRACYCLINE]
Bacillus cereus [8]
  zone of inhibition at 30 µg/disc: 29 mm
Bacillus subtilis [9]
  zone of inhibition at 30 µg/disc: 18 mm
